Reference: ChEMBL document CHEMBL1806372, “Cytotoxic ring A-modified steroid analogues derived from Grundmann's ketone” (Eur J Med Chem, 2011)
Calls of active or inactive are those of the source. The calls are words filed in the database; no cut-off is given here.

Assays:
Assay type in all cases: functional
ACHN = assay: Cytotoxicity against human ACHN cells after 48 hrs by sulforhodamine B assay; details: read-out: LC50 (the source's name)
Procedure, shortened: (§1)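 NCI 60 human tumour cell line panel run to the NCI protocol. GI50, TGI and LC50 come from log concentration vs % growth inhibition curves for each cell line. Lines insensitive at the top concentration are reported with ">".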

MOLT-4 = assay: Growth inhibition of human MOLT4 cells after 48 hrs by sulforhodamine B assay; details: MOLT-4, 48 h
Procedure, shortened: (§2)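 GI50, TGI and LC50 were derived from log concentration versus % growth inhibition curves for each cell line. GI50 is the concentration giving a 50% decrease in net cell growth. Insensitive lines are reported as greater than the highest concentration.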

[1] = Growth inhibition of human Hs 578T cells after 48 hrs by sulforhodamine B assay
Procedure, shortened: (§3)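 From log concentration versus % growth curves, GI50 (50% decrease in net growth), TGI (total growth inhibition) and LC50 (net 50% loss of initial cells) are derived for each line.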

SK-MEL-5 = assay: Cytotoxicity against human SK-MEL-5 cells after 48 hrs by sulforhodamine B assay; details: SK-MEL-5, 48 h, read-out: LC50 (the source's name); procedure, shortened: as §1
HOP-62 = assay: Cytotoxicity against human HOP62 cells after 48 hrs by sulforhodamine B assay; details: HOP-62, 48 h, read-out: LC50 (the source's name); procedure, shortened: as §1
SW-620 = assay: Cytotoxicity against human SW620 cells after 48 hrs by sulforhodamine B assay; details: SW-620, 48 h, read-out: LC50 (the source's name)
HOP-92 [2] = assay: Growth inhibition of human HOP92 cells after 48 hrs by sulforhodamine B assay; details: HOP-92, 48 h; procedure, shortened: as §3
SK-OV-3 = assay: Growth inhibition of human SKOV3 cells after 48 hrs by sulforhodamine B assay; details: SK-OV-3, 48 h
Procedure, shortened: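 NCI 60-cell panel five-dose assay. GI50, TGI and LC50 are derived from log concentration versus % growth inhibition curves. Cell lines insensitive at the top concentration are given a ">" prefix.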

CAKI-1 = assay: Cytotoxicity against human Caki1 cells after 48 hrs by sulforhodamine B assay; details: CAKI-1, 48 h, read-out: LC50 (the source's name); procedure, shortened: as §1
SF-539 = assay: Cytotoxicity against human SF539 cells after 48 hrs by sulforhodamine B assay; details: SF-539, 48 h, read-out: LC50 (the source's name); procedure, shortened: as §1
RXF 393 = assay: Cytotoxicity against human RXF393 cells after 48 hrs by sulforhodamine B assay; details: RXF 393, 48 h, read-out: LC50 (the source's name); procedure, shortened: as §1
MCF7 = assay: Cytotoxicity against human MCF7 cells after 48 hrs by sulforhodamine B assay; details: MCF7, 48 h, read-out: LC50 (the source's name); procedure, shortened: as §1
SNB-19 = assay: Cytotoxicity against human SNB19 cells after 48 hrs by sulforhodamine B assay; details: SNB-19, 48 h, read-out: LC50 (the source's name); procedure, shortened: as §1
786-0 = assay: Cytotoxicity against human 786-0 cells after 48 hrs by sulforhodamine B assay; details: 786-0, 48 h, read-out: LC50 (the source's name); procedure, shortened: as §1
HOP-92 [3] = assay: Cytotoxicity against human HOP92 cells after 48 hrs by sulforhodamine B assay; details: HOP-92, 48 h, read-out: LC50 (the source's name); procedure, shortened: as §1
OVCAR-4 = assay: Growth inhibition of human OVCAR4 cells after 48 hrs by sulforhodamine B assay; details: OVCAR-4, 48 h; procedure, shortened: as §2
HT-29 = assay: Growth inhibition of human HT-29 cells after 48 hrs by sulforhodamine B assay; details: HT-29, 48 h; procedure, shortened: as §3
MDA-MB-468 = assay: Cytotoxicity against human MDA-MB-468 cells after 48 hrs by sulforhodamine B assay; details: MDA-MB-468, 48 h, read-out: LC50 (the source's name); procedure, shortened: as §1
U-251 = assay: Cytotoxicity against human U251 cells after 48 hrs by sulforhodamine B assay; details: U-251, 48 h, read-out: LC50 (the source's name)
HL-60(TB) = assay: Growth inhibition of human HL-60(TB) cells after 48 hrs by sulforhodamine B assay; details: HL-60, 48 h
A498 = assay: Cytotoxicity against human A498 cells after 48 hrs by sulforhodamine B assay; details: A498, 48 h, read-out: LC50 (the source's name); procedure, shortened: as §1
Burkholderia gladioli = assay: Antibacterial activity against Pseudomonas antimicrobica assessed as zone of inhibition at 5 uL and 32 degC after 36 hrs by disk diffusion method
Procedure, shortened: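 Disc diffusion on AC agar, each strain spread evenly over the medium; test compounds given as 1% (w/v) DMSO solutions. Plates covered and incubated 36 h at 32 °C, then the diameter of the zone of inhibited growth measured in mm. Tetracycline served as antibacterial reference.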

| SMILES | GI50 (MOLT-4) [nM] | TGI (MOLT-4) [nM] | GI50 [1] [nM] | TGI [1] [nM] | CC50 (HOP-62) [nM] | CC50 (SW-620) [nM] | GI50 (HOP-92 [2]) [nM] | TGI (HOP-92 [2]) [nM] | GI50 (SK-OV-3) [nM] | CC50 (SF-539) [nM] | CC50 (SNB-19) [nM] | GI50 (OVCAR-4) [nM] | TGI (OVCAR-4) [nM] | GI50 (HT-29) [nM] | TGI (HT-29) [nM] | GI50 (HL-60(TB)) [nM] | also measured |
| --- | --- | --- | --- | --- | --- | --- | --- | --- | --- | --- | --- | --- | --- | --- | --- | --- | --- |
| CC(C)CCC[C@@H](C)[C@H]1CC[C@H]2C3=CCn4c(=O)ccc(=O)n4[C@@H]3CC[C@]12C | 545 | 4130 | 1800 | 4790 | 5330 | 5330 | 175 | 1030 | 1630 | 5640 | 6010 | 686 | 2110 | 616 | 2070 | 113 | CC50 (ACHN): 5190 nM; CC50 (SK-MEL-5): 4520 nM; TGI (SK-OV-3): 2990 nM; CC50 (CAKI-1): 3470 nM; CC50 (RXF 393): 5430 nM; CC50 (MCF7): 4260 nM; CC50 (786-0): 4430 nM; CC50 (HOP-92 [3]): 3760 nM; CC50 (MDA-MB-468): 9420 nM; CC50 (U-251): 4180 nM; TGI (HL-60(TB)): 490 nM; CC50 (A498): 4870 nM |
| CC(C)CCC[C@@H](C)[C@H]1CC[C@H]2C3=CC[C@@H]4C(=O)C=CC(=O)[C@@H]4[C@@H]3CC[C@]12C | 312 | > 100000 | 817 | > 100000 | > 100000 | > 100000 | 28 | 86 | 688 | > 100000 | > 100000 | 159 | 498 | 839 | > 100000 | 153 | diameter of the inhibition zone (DIZ) (Burkholderia gladioli): inactive |
